Results from ChEMBL document CHEMBL4130397, “Tulongicin, an Antibacterial Tri-Indole Alkaloid from a Deep-Water Topsentia sp. Sponge” (J Nat Prod, 2017).
≈ marks a conversion by molar mass, not a printed value.

How the values were obtained:
Staphylococcus aureus = experiment: Antibacterial activity against Staphylococcus aureus ATCC 29213 by CLSI method; assay type: functional
Procedure, shortened: (§1)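 Broth MIC per CLSI guidelines against ATCC strains; each compound tested in duplicate in at least two independent experiments; top concentration tested 100 μg/mL.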

Escherichia coli = experiment: Antibacterial activity against Escherichia coli ATCC 25922 by CLSI method; assay type: functional; procedure, shortened: as §1
[1] = test system: Human immunodeficiency virus 1; experiment: Antiviral activity against ENV pseudotyped CCR5-tropic HIV1 isolate YU2 infected in human TZM-bl cells after 24 hrs by luciferase reporter gene assay; assay type: functional, organism-based; conditions: Human immunodeficiency virus 1, isolate YU2, TZM-bl
HCT-116 = experiment: Cytotoxicity against human HCT116 cells; assay type: cell-based
[2] = test system: Human immunodeficiency virus 1; experiment: Antiviral activity against ENV pseudotyped CXCR4-tropic HIV1 HxB2 infected in human TZM-bl cells after 24 hrs by luciferase reporter gene assay; assay type: functional, organism-based; conditions: Human immunodeficiency virus 1, M:B_HXB2R
BSC-1 = experiment: Cytotoxicity against African green monkey BSC1 cells; assay type: cell-based; conditions: Chlorocebus aethiops

Compound | MIC (Staphylococcus aureus) [µg/mL] | MIC (Escherichia coli) [µg/mL] | IC50 [1] [µM] | IC50 (HCT-116) [µM] | IC50 [2] [µM] | IC50 (BSC-1) [µM]
Cc1onc(-c2ccccc2)c1C(=O)N[C@@H]1C(=O)N2[C@@H]1SC(C)(C)[C@@H]2C(=O)O [OXACILLIN] | 0.25 (≈ 0.623 µM) |  |  |  |  | 
Brc1ccc2c(C(C3=NC[C@H](c4c[nH]c5cc(Br)ccc45)N3)c3c[nH]c4cc(Br)ccc34)c[nH]c2c1 | 1.2 (≈ 1.8 µM) | > 100 | 3.9 | 10 | 2.7 | 46
O[C@H](C1=NC[C@H](c2c[nH]c3cc(Br)ccc23)N1)c1c[nH]c2cc(Br)ccc12 | 3.7 (≈ 7.58 µM) | 100 (≈ 205 µM) | 3.5 | 16 | 4.5 | 93
GENTAMICIN |  | 1 |  |  |  | 
O=C(C1=NC[C@H](c2c[nH]c3cc(Br)ccc23)N1)c1c[nH]c2cc(Br)ccc12 | 1.1 (≈ 2.26 µM) | > 100 | 9.5 | 27 | 12 | 31
